# Experimental data as given in ChEMBL document CHEMBL1141617, “Synthesis and evaluation of antitumoral activity of ester and amide derivatives of 2-arylamino-6-trifluoromethyl-3-pyridinecarboxylic acids” (2008).
# Legend:
# Format in all cases: functional
# K562 = experiment: Growth inhibition of human K562 cells
# Method in brief: (§1)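 NCI 60 human tumour cell line panel grown in RPMI1640 with 5% fetal calf serum and 2 mM L-glutamine. Cells seeded at a density set by each line's growth characteristics and preincubated 24 h. Compounds added in DMSO at 10^-4 to 10^-8 M (five 10-fold dilutions) and left 48 h continuously. Growth read by sulforhodamine B protein stain. GI50 is the molar concentration giving 50% net growth inhibition.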
# MOLT-4 = experiment: Growth inhibition of human MOLT4 cells; conditions: for TGI: read-out: Log TGI (converted); method in brief: as §1
# HL-60 = experiment: Growth inhibition of human HL60 cells; conditions: for TGI: read-out: Log TGI (converted); method in brief: as §1
# SR = experiment: Growth inhibition of human SR cells; conditions: for TGI: read-out: Log TGI (converted); method in brief: as §1
# MDA-MB-231 = experiment: Growth inhibition of human MDA-MB-231 cells; conditions: for TGI: read-out: Log TGI (converted); method in brief: as §1
# RPMI-8226 = experiment: Growth inhibition of human RPMI8226 cells; method in brief: as §1
# MCF7 = experiment: Growth inhibition of human MCF7 cells; method in brief: as §1
# SF-295 = experiment: Growth inhibition of human SF295 cells; method in brief: as §1
# RXF 393 = experiment: Growth inhibition of human RXF393 cells; conditions: for TGI: read-out: Log TGI (converted); method in brief: as §1
# A498 = experiment: Growth inhibition of human A498 cells; method in brief: as §1
# NCI-H522 = experiment: Growth inhibition of human NCI-H522 cells; conditions: for TGI: read-out: Log TGI (converted); method in brief: as §1
# OVCAR-5 = experiment: Growth inhibition of human OVCAR5 cells; method in brief: as §1
# CAKI-1 = experiment: Growth inhibition of human CAKI1 cells; method in brief: as §1
# UO-31 = experiment: Growth inhibition of human UO31 cells; method in brief: as §1
# HOP-92 = experiment: Growth inhibition of human HOP92 cells; conditions: for TGI: read-out: Log TGI (converted); method in brief: as §1
# OVCAR-3 = experiment: Growth inhibition of human OVCAR-3 cells; method in brief: as §1
# Hs-578T = experiment: Growth inhibition of human HS578T cells; method in brief: as §1
# CCRF-CEM = experiment: Growth inhibition of human CCRF-CEM cells; method in brief: as §1
# SK-MEL-5 = experiment: Growth inhibition of human SK-MEL5 cells; conditions: for TGI: read-out: Log TGI (converted); method in brief: as §1
# COLO 205 = experiment: Growth inhibition of human COLO205 cells; method in brief: as §1
# SK-OV-3 = experiment: Growth inhibition of human SKOV3 cells; method in brief: as §1
# NCI-H460 = experiment: Growth inhibition of human NCI-H460 cells; method in brief: as §1
# HCC 2998 = experiment: Growth inhibition of human HCC2998 cells; conditions: for TGI: read-out: Log TGI (converted); method in brief: as §1
# HCT-116 = experiment: Growth inhibition of human HCT116 cells; method in brief: as §1
# SK-MEL-2 = experiment: Growth inhibition of human SKMEL2 cells; method in brief: as §1
# UACC-257 = experiment: Growth inhibition of human UACC257 cells; method in brief: as §1
# IGROV-1 = experiment: Growth inhibition of human IGROV1 cells; method in brief: as §1
# PC-3 = experiment: Growth inhibition of human PC3 cells; method in brief: as §1
# [1] = Growth inhibition of human ADR-RES cells; method in brief: as §1
# T47D = experiment: Growth inhibition of human T47D cells; conditions: for TGI: read-out: Log TGI (converted); method in brief: as §1
# LOX IMVI = experiment: Growth inhibition of human LOXIMVI cells; method in brief: as §1
# EKVX = experiment: Growth inhibition of human EKVX cells; method in brief: as §1
# ACHN = experiment: Growth inhibition of human ACHN cells; method in brief: as §1
# [2] = Growth inhibition of human H23 cells; conditions: NCI-H23; method in brief: as §1
# SNB-75 = experiment: Growth inhibition of human SNB75 cells; method in brief: as §1
# UACC-62 = experiment: Growth inhibition of human UACC62 cells; method in brief: as §1
# OVCAR-4 = experiment: Growth inhibition of human OVCAR4 cells; method in brief: as §1
smiles,measurement,setting,value
COc1ccc(NC(=O)c2ccc(C(F)(F)F)nc2Nc2ccc(Cl)cc2C)cc1Cl,GI50,K562,2400 nM
same,GI50,MOLT-4,1550 nM
same,TGI,MOLT-4,4900 nM
same,GI50,HL-60,2400 nM
same,TGI,HL-60,5370 nM
same,GI50,SR,1700 nM
same,TGI,SR,6460 nM
same,GI50,MDA-MB-231,1660 nM
same,TGI,MDA-MB-231,6760 nM
same,GI50,RPMI-8226,2090 nM
same,TGI,RPMI-8226; read-out: Log TGI (converted),4900 nM
same,GI50,MCF7,2400 nM
same,GI50,SF-295,2340 nM
COc1cccc(NC(=O)c2ccc(C(F)(F)F)nc2Nc2ccc(Cl)cc2C)c1,GI50,RXF 393,1170 nM
same,GI50,A498,1660 nM
same,GI50,NCI-H522,1290 nM
same,TGI,NCI-H522,7240 nM
same,GI50,OVCAR-5,2510 nM
same,GI50,CAKI-1,2750 nM
same,GI50,UO-31,1450 nM
same,TGI,UO-31; read-out: Log TGI (converted),8320 nM
Cc1ccc(Cl)cc1Nc1nc(C(F)(F)F)ccc1C(=O)Oc1ccc(Cl)cc1,GI50,HOP-92,1910 nM
same,GI50,OVCAR-3,2570 nM
same,TGI,OVCAR-3; read-out: Log TGI (converted),8910 nM
COc1cccc(OC(=O)c2ccc(C(F)(F)F)nc2Nc2cc(Cl)ccc2C)c1,GI50,Hs-578T,1230 nM
same,TGI,Hs-578T; read-out: Log TGI (converted),4790 nM
same,GI50,HOP-92,1620 nM
same,TGI,HOP-92,6920 nM
same,GI50,CCRF-CEM,2140 nM
same,TGI,CCRF-CEM; read-out: Log TGI (converted),5130 nM
same,GI50,K562,3090 nM
same,TGI,K562; read-out: Log TGI (converted),9330 nM
same,GI50,MOLT-4,3090 nM
same,TGI,MOLT-4,7940 nM
same,GI50,RXF 393,245 nM
same,TGI,RXF 393,977 nM
Cc1ccc(Cl)cc1Nc1nc(C(F)(F)F)ccc1C(=O)Nc1cccc(C(F)(F)F)c1,GI50,SK-MEL-5,2190 nM
same,TGI,SK-MEL-5,4470 nM
same,GI50,HOP-92,2190 nM
same,TGI,HOP-92,8710 nM
same,GI50,CCRF-CEM,2820 nM
same,GI50,MOLT-4,2750 nM
same,TGI,MOLT-4,10000 nM
same,GI50,RXF 393,2690 nM
same,TGI,RXF 393,7940 nM
same,GI50,COLO 205,1740 nM
same,TGI,COLO 205; read-out: Log TGI (converted),3390 nM
same,GI50,SK-OV-3,1740 nM
same,TGI,SK-OV-3; read-out: Log TGI (converted),5500 nM
same,GI50,A498,2950 nM
same,TGI,A498; read-out: Log TGI (converted),8510 nM
same,GI50,MDA-MB-231,2290 nM
same,TGI,MDA-MB-231,9550 nM
same,GI50,RPMI-8226,2340 nM
same,GI50,NCI-H460,2820 nM
same,TGI,NCI-H460; read-out: Log TGI (converted),10000 nM
same,GI50,NCI-H522,1780 nM
same,TGI,NCI-H522,6310 nM
same,GI50,HCC 2998,1780 nM
same,TGI,HCC 2998,4470 nM
same,GI50,HCT-116,2400 nM
same,GI50,SK-MEL-2,2450 nM
same,TGI,SK-MEL-2; read-out: Log TGI (converted),6610 nM
same,GI50,UACC-257,2950 nM
same,TGI,UACC-257; read-out: Log TGI (converted),8320 nM
same,GI50,IGROV-1,1700 nM
same,GI50,PC-3,2090 nM
same,GI50,MCF7,2510 nM
same,TGI,MCF7; read-out: Log TGI (converted),9550 nM
same,GI50,[1],2140 nM
same,TGI,[1]; read-out: Log TGI (converted),7590 nM
same,GI50,T47D,2240 nM
same,TGI,T47D,8910 nM
COc1cc(NC(=O)c2ccc(C(F)(F)F)nc2Nc2cc(Cl)ccc2C)cc(OC)c1OC,GI50,LOX IMVI,724 nM
same,TGI,LOX IMVI; read-out: Log TGI (converted),2400 nM
same,GI50,SK-MEL-5,1170 nM
same,TGI,SK-MEL-5,10000 nM
same,GI50,HOP-92,< 10 nM
same,TGI,HOP-92,1660 nM
same,GI50,CCRF-CEM,< 10 nM
same,GI50,K562,676 nM
same,GI50,MOLT-4,< 10 nM
same,TGI,MOLT-4,41.7 nM
same,GI50,HL-60,22.9 nM
same,LC50,HL-60,7240 nM
same,TGI,HL-60,1620 nM
same,GI50,SR,18.6 nM
same,TGI,SR,302 nM
same,GI50,EKVX,2750 nM
same,GI50,SK-OV-3,2040 nM
same,GI50,A498,2340 nM
same,GI50,ACHN,1780 nM
same,GI50,MDA-MB-231,1660 nM
same,TGI,MDA-MB-231,8910 nM
same,GI50,RPMI-8226,457 nM
same,GI50,NCI-H522,2290 nM
same,TGI,NCI-H522,7410 nM
same,GI50,HCC 2998,< 10 nM
same,TGI,HCC 2998,5370 nM
same,GI50,HCT-116,2510 nM
same,GI50,IGROV-1,407 nM
same,GI50,PC-3,1200 nM
same,TGI,PC-3; read-out: Log TGI (converted),5370 nM
same,GI50,T47D,2140 nM
same,TGI,T47D,9550 nM
same,GI50,CAKI-1,2400 nM
same,GI50,[2],2190 nM
same,GI50,SNB-75,1070 nM
same,GI50,UACC-62,955 nM
same,GI50,OVCAR-4,1740 nM
